Measured values published in ChEMBL document CHEMBL2021878, “Discovery of Potent Dual PPARα Agonists/CB1 Ligands” (ACS Med Chem Lett, 2011).
The source made the active and inactive calls. The rule behind the calls is not given here.

Tests used:
[1] = target: T1, Peroxisome proliferator-activated receptor alpha (Homo sapiens, UniProt Q07869); test: Agonist activity at human PPARalpha expressed in MCF7 cells co-transfected CPTI DR1-type RE after 16 hrs by luciferase reporter gene assay; assay type: functional, cell-based
T1 sequence (Q07869 whole entry): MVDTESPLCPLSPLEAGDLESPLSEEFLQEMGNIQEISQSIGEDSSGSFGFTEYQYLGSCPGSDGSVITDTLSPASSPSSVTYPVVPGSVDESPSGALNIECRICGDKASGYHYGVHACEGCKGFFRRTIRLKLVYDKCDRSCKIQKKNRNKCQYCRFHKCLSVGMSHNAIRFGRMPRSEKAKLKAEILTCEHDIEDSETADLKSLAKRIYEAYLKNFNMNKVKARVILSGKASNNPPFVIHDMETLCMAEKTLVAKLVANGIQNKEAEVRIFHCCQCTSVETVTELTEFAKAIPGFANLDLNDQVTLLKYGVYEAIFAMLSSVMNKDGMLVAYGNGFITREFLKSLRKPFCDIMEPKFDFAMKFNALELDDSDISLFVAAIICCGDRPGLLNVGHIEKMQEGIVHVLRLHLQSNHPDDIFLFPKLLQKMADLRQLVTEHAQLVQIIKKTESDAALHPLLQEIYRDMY
How it was run: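 Luciferase reporter assay in extracts of MCF-7 cells transiently transfected with a reporter carrying four copies of the human CPTI DR1-type response element, plus PPARα, RXRα and NCoR expression vectors. Cells treated 16 h with compounds at 10 μM, DMSO as solvent control. Mean of at least three experiments with SD; two-tailed paired Student's t-test against solvent.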

[2] = target: T1, Peroxisome proliferator-activated receptor alpha; test: Agonist activity at human PPARalpha expressed in MCF7 cells co-transfected CPTI DR1-type RE after 6 hrs by luciferase reporter gene assay; assay type: functional, cell-based
How it was run: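 Luciferase reporter assay in extracts of MCF-7 cells transiently transfected with a human CPTI DR1-type response element reporter (four copies), plus PPARα, RXRα and NCoR vectors. Cells exposed 6 h to compounds at 10 μM, DMSO as solvent control. Basal and ligand-induced activity recorded.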

Cannabinoid receptor 1 = Cannabinoid receptor 1 (Homo sapiens, UniProt P21554); test: Displacement of [3H]-CP55940 from CB1 receptor after 90 mins by liquid scintillation counting
[3] = target: Cannabinoid receptor 1 (Mus musculus) (UniProt P47746); test: Agonist activity at CB1 receptor in ICR mouse vas deferens assessed as inhibition of amplitude of electrically-stimulated muscle contraction at 10^-7 to 1.8 x 10^-5 M relative to control; assay type: functional, tissue-based
How it was run: (§1)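 Mouse vas deferens, electrically stimulated nerve-smooth muscle preparation. Compounds tested at 10^-7 to 1.8 × 10^-5 M for effects on the nonstimulated basal recording and on the amplitude of electrically evoked contractions. Read-out was % inhibition of evoked contraction compared with vehicle.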

[4] = target: Cannabinoid receptor 1 (Mus musculus) (UniProt P47746); test: Antagonist activity at CB1 receptor in ICR mouse vas deferens assessed as inhibition of ACEA-stimulated electrically-induced muscle contraction at 10^-6 M; assay type: functional, tissue-based
How it was run: (§2)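 Mouse vas deferens under electrical stimulation. Tissues were preincubated with compound at 10^-6 or 2 × 10^-6 M, then increasing concentrations of the CB1 agonist ACEA were added. Mean ± SEM, n = 6–8.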

[5] = target: Cannabinoid receptor 1 (Mus musculus) (UniProt P47746); test: Antagonist activity at CB1 receptor in ICR mouse vas deferens assessed as inhibition of ACEA-stimulated electrically-induced muscle contraction at 2 x 10^-6 M; assay type: functional, tissue-based; how it was run: as §2
[6] = target: Cannabinoid receptor 2 (Mus musculus) (UniProt P47936); test: Antagonist activity at CB2 receptor in ICR mouse vas deferens assessed as inhibition of JWH-015-stimulated electrically-induced muscle contraction; assay type: functional, tissue-based
[7] = target: Cannabinoid receptor 1 (Mus musculus) (UniProt P47746); test: Agonist activity at CB1 receptor in ICR mouse vas deferens assessed as effect on amplitude of nonstimulated muscle contraction at 10^-7 to 1.8 x 10^-5 M relative to control; assay type: functional, tissue-based; how it was run: as §1
Rattus norvegicus = test: Inhibition of food intake in Wistar rat at 0.03 to 3 mg/kg, ip after 30 to 240 mins; assay type: functional, organism-based
[8] = target: Cannabinoid receptor 2 (Homo sapiens) (UniProt P34972); test: Displacement of [3H]-CP55940 from CB2 receptor after 90 mins by liquid scintillation counting
Sequence of Cannabinoid receptor 2 (Homo sapiens) (P34972 whole entry): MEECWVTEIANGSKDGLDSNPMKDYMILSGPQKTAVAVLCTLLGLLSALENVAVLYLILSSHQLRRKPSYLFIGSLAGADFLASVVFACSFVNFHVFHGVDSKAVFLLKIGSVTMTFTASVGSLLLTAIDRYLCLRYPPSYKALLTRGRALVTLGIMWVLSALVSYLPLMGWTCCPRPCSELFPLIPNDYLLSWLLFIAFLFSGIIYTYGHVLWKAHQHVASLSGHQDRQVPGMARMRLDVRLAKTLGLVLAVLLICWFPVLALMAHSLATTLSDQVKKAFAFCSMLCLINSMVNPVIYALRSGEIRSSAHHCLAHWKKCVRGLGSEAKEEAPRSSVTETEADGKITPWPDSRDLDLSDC

Sequence of Cannabinoid receptor 1 (Mus musculus) (P47746 whole entry): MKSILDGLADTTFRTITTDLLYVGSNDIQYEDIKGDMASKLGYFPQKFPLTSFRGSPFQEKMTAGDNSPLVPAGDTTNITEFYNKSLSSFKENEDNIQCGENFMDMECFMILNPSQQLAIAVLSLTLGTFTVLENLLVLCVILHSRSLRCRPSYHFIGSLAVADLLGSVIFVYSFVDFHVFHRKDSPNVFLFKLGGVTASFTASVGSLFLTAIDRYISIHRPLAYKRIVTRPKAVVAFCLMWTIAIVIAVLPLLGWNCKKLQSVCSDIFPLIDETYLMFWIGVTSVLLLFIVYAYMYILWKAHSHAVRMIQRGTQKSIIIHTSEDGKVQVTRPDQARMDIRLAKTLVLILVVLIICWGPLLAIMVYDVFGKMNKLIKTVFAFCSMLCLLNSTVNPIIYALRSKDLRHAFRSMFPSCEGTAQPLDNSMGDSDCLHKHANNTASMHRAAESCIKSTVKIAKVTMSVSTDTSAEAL
Sequence of Cannabinoid receptor 1 (P21554 whole entry): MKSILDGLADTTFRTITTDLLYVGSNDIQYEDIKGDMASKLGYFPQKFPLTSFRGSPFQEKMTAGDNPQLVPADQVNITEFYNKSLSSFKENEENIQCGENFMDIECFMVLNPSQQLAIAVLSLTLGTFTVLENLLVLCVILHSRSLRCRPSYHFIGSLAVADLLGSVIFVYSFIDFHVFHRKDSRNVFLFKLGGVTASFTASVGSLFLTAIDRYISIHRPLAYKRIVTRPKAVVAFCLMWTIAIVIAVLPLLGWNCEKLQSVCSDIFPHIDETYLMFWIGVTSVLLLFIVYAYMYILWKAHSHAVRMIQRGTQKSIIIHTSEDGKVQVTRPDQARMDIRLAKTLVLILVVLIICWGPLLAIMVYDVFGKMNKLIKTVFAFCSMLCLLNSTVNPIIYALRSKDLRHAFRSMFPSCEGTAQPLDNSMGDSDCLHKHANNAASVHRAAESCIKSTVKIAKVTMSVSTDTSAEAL
Sequence of Cannabinoid receptor 2 (Mus musculus) (P47936 whole entry): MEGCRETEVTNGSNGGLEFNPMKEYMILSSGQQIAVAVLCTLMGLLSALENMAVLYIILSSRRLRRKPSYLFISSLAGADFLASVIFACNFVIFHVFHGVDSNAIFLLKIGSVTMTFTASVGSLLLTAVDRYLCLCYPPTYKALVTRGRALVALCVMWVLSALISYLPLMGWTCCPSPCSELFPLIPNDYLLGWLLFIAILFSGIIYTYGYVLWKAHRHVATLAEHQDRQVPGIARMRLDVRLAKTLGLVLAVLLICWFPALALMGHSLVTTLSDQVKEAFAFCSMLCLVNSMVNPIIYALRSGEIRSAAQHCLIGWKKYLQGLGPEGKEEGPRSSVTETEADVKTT

Compound | EC50 [1] [nM] | EC50 [2] [nM] | Ki (Cannabinoid receptor 1) [nM] | inhibition [3] [%] | Activity [4] | Activity [5] | Activity [6] | Activity [7] | inhibition (Rattus norvegicus) | Activity [8] | inhibition [4]
Cc1c(C(=O)Nc2cccc(O)c2)nn(-c2ccc(Cl)cc2Cl)c1-c1ccc(Cl)cc1 | 989 | 887 | 52 |  |  |  |  |  |  |  | 
Cc1c(C(=O)Nc2ccc(O)cc2)nn(-c2ccc(Cl)cc2Cl)c1-c1ccc(Cl)cc1 |  | 971 | 4.6 | < 10 | Active | Active | Active | inactive | inactive |  | 
CCCCCCCC/C=C\CCCCCCCC(=O)NCCO [OLEOYLETHANOLAMIDE] | 152 | 185 |  |  |  |  |  |  |  |  | 
CCOC(=O)C(C)(C)Oc1ccc(NC(=O)c2nn(-c3ccc(Cl)cc3Cl)c(-c3ccc(Cl)cc3)c2C)cc1 |  | 1480 | 109 |  |  |  |  |  |  | inactive | 
Cc1c(C(=O)NN2CCCCC2)nn(-c2ccc(Cl)cc2Cl)c1-c1ccc(I)cc1 |  |  |  |  |  |  |  |  |  |  | Active
CCOC(=O)C(C)(C)Oc1cccc(NC(=O)c2nn(-c3ccc(Cl)cc3Cl)c(-c3ccc(Cl)cc3)c2C)c1 | 743 | 856 | 65 | < 10 | Active | Active | inactive | inactive | inactive |  | 
